Results taken from ChEMBL document CHEMBL3414472, “Synthesis, SAR, and series evolution of novel oxadiazole-containing 5-lipoxygenase activating protein inhibitors: discovery of 2-[4-(3-{(r)-1-[4-(2-amino-pyrimidin-5-yl)-phenyl]-1-cyclopropyl-ethyl}-[1,2,4]oxadiazol-5-yl)-pyrazol-1-yl]-N,N-dimethyl-acetamide (BI 665915)” (J Med Chem, 2015).
≈ marks a conversion by molar mass, not a printed value.

What was measured:
[1] = molecular target: T1, Arachidonate 5-lipoxygenase-activating protein (Homo sapiens, UniProt P20292); assay: Inhibition of FLAP in calcimycin-stimulated human whole blood assessed as inhibition of LTB4 synthesis preincubated for 15 mins followed by calcimycin stimulation measured after 30 mins
T1 sequence (P20292 whole entry): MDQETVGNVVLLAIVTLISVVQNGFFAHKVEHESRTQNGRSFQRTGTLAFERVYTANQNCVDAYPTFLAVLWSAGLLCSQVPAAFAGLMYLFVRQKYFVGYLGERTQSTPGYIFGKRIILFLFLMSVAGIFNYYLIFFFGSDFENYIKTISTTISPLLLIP
Summary of the method: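 Heparinized human volunteer blood preincubated with compound 15 min at 37 °C, 5 % CO2; calcimycin 100 µM final, 30 min at 37 °C; spun 2000 rpm 5 min at 4 °C. Supernatant LTB4 measured by HTRF competition (LTB4-XL665 plus anti-LTB4 cryptate, 2 h room temperature). Geometric mean (n ≥ 3) of duplicate 10-point curves.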

[2] = Aqueous equilibrium solubility of the compound in crystalline form in citric acid/disodium phosphate buffer at pH 6.8 after 24 hrs of rotation by HPLC analysis; format: physicochemical
Summary of the method: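 Saturated solution of crystalline material in citric acid/disodium phosphate buffer pH 6.8 rotated 24 h; after centrifugation and filtration, dissolved concentration measured by HPLC.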

[3] = molecular target: T1, Arachidonate 5-lipoxygenase-activating protein; assay: Displacement of [125I]-L-691831 from human FLAP expressed in insect SF9 cell membranes after 2 hrs by Topcount analysis
[4] = molecular target: T2, Cytochrome P450 2C9 (Homo sapiens, UniProt P11712); assay: Inhibition of CYP2C9 in human liver microsomes using dichlofenac as substrate at 30 uM preincubated for 10 mins followed by NADPH addition measured after 6 mins; format: ADME; conditions: 0.1 h
T2 sequence (P11712 whole entry): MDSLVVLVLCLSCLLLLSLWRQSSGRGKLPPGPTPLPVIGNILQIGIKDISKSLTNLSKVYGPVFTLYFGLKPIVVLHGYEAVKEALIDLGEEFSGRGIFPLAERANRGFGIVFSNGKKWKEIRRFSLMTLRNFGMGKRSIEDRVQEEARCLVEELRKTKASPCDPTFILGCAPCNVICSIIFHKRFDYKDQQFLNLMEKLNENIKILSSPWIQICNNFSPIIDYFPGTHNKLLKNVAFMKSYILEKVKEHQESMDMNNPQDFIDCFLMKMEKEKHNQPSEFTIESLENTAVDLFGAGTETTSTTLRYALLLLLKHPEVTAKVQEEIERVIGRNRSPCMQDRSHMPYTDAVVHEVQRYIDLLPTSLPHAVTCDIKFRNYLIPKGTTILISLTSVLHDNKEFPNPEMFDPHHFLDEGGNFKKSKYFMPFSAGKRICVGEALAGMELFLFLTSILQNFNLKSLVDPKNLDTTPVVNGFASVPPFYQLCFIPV

[5] = molecular target: T3, Cytochrome P450 2D6 (Homo sapiens, UniProt P10635); assay: Inhibition of CYP2D6 in human liver microsomes using dextromethorphan as substrate at 30 uM preincubated for 10 mins followed by NADPH addition measured after 6 mins; format: ADME; conditions: 0.1 h
T3 sequence (P10635 whole entry): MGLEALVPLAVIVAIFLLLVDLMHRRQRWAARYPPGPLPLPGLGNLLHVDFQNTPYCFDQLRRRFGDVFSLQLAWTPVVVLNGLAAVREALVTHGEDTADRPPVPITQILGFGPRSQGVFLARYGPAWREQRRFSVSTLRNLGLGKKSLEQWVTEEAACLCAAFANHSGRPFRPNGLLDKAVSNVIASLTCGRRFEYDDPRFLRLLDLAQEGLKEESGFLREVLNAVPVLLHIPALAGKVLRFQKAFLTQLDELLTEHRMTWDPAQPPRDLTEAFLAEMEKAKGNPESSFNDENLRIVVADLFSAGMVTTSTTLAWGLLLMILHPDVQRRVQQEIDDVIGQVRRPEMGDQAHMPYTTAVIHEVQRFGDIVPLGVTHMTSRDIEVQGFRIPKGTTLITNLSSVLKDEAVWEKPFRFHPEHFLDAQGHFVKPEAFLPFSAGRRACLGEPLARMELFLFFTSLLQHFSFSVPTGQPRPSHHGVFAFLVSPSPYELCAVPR

[6] = molecular target: hERG (KCNH2) (Homo sapiens, UniProt Q12809); assay: Inhibition of human ERG expressed in HEK293 cells assessed as change in tail current at 11 uM by manual patch clamp assay relative to control; format: cell-based; conditions: HEK293 cells that express hERG
Chain of hERG (KCNH2) (Q12809 whole entry, the tested form may be a part): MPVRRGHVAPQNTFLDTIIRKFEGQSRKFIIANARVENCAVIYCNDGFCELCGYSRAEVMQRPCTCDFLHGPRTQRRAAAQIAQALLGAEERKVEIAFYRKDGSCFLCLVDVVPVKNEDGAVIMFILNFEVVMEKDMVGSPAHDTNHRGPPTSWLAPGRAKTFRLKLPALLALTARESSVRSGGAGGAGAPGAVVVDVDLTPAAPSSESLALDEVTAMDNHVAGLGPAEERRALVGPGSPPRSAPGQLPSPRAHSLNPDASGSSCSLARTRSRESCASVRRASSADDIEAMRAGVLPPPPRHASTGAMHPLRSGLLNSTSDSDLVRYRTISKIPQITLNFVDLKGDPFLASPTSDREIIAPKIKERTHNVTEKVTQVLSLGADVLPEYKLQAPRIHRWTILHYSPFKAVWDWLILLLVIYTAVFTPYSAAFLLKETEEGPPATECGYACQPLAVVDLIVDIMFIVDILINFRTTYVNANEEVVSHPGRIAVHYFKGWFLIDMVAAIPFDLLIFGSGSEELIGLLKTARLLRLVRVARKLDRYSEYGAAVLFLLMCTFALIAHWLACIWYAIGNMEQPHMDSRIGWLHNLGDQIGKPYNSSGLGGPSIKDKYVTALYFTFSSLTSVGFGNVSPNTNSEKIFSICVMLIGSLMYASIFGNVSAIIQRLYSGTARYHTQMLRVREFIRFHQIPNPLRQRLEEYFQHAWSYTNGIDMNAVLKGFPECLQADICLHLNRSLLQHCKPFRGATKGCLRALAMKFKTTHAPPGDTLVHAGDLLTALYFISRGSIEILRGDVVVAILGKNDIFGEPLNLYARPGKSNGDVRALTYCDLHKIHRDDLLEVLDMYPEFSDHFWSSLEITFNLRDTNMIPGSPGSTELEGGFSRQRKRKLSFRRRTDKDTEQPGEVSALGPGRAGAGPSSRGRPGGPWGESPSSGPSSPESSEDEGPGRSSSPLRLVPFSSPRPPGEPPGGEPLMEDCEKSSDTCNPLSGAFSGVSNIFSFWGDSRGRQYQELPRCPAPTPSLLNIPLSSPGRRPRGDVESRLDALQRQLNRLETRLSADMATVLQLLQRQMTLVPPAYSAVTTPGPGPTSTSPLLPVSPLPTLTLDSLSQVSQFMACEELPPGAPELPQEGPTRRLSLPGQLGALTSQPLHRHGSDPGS
Summary of the method: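 Whole-cell manual patch clamp on HEK293 cells stably expressing human ERG, at room temperature (20-22 °C) in a perfusion chamber. Change in hERG tail current amplitude during the hyperpolarizing step measured with escalating compound concentrations.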

[7] = Metabolic stability in human liver microsomes at 1 uM preincubated for 10 mins followed by NADPH addition measured over 60 mins by LC/MS analysis relative to hepatic blood flow; format: ADME; conditions: read-out: Stability
Summary of the method: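 Human liver microsomes (1 mg/mL protein) with test compound at 1 µM, preincubated 10 min at 37 °C before adding NADPH. Remaining compound followed over a 0–60 min time course, as duplicate 8-timepoint curves. The slope of ln(% remaining) against time gives clearance, expressed as percent of hepatic blood flow.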

[8] = molecular target: T2, Cytochrome P450 2C9; assay: Inhibition of CYP2C9 in human liver microsomes using dichlofenac as substrate preincubated for 10 mins followed by NADPH addition measured after 6 mins; format: ADME
Summary of the method: (§1)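 Human liver microsomes (0.05 mg/mL protein) with cocktail substrates: 4 µM diclofenac (2C9), 3 µM dextromethorphan (2D6), 2.5 µM midazolam (3A4). Compound in 0.1 M potassium phosphate pH 7.4 preincubated 10 min at 37 °C; NADPH added, reaction 6 min at 37 °C.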

[9] = molecular target: T4, Arachidonate 5-lipoxygenase-activating protein (Mus musculus, UniProt P30355); assay: Inhibition of FLAP in calcimycin-stimulated mouse whole blood assessed as inhibition of LTB4 synthesis preincubated for 15 mins followed by calcimycin stimulation measured after 30 mins
T4 sequence (P30355 whole entry): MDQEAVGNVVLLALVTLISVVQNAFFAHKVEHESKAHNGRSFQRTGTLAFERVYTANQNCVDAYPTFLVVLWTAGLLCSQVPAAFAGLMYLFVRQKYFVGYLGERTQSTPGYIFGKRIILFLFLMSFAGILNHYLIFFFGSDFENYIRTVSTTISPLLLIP
Summary of the method: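 Mouse whole blood run by the same protocol as the human whole blood LTB4 assay (compound 15 min at 37 °C, 100 µM final calcimycin 30 min, HTRF LTB4 read-out). Geometric mean (n ≥ 3) of duplicate 8-point curves.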

[10] = molecular target: T3, Cytochrome P450 2D6; assay: Inhibition of CYP2D6 in human liver microsomes using dextromethorphan as substrate preincubated for 10 mins followed by NADPH addition measured after 6 mins; format: ADME; summary of the method: as §1
[11] = molecular target: T5, Cytochrome P450 3A4 (Homo sapiens, UniProt P08684); assay: Inhibition of CYP3A4 in human liver microsomes using midazolam as substrate preincubated for 10 mins followed by NADPH addition measured after 6 mins; format: ADME; summary of the method: as §1
T5 sequence (P08684 whole entry): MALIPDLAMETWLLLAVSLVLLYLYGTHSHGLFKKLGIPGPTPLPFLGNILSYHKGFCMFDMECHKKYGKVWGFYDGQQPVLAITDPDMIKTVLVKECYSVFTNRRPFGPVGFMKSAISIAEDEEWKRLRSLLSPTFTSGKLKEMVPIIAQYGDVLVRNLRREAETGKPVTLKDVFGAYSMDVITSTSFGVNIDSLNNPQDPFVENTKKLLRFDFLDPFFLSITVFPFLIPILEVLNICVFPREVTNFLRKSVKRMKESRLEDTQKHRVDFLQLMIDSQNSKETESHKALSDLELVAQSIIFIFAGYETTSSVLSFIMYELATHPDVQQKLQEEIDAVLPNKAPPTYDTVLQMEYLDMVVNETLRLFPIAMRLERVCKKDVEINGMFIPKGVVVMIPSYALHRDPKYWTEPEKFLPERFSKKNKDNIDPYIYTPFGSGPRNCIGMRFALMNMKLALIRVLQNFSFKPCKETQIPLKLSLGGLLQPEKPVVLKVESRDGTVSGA

[12] = molecular target: T5, Cytochrome P450 3A4; assay: Inhibition of CYP3A4 in human liver microsomes using midazolam as substrate at 30 uM preincubated for 10 mins followed by NADPH addition measured after 6 mins; format: ADME; conditions: 0.1 h

Row | IC50 [1] | SMILES | further results
1 | 350 nM | Cn1cc(-c2nc([C@](C)(c3ccc(-c4cnc(N)nc4)cc3)C3CC3)no2)cn1 | –
2 | 460 nM | CCNc1nc(C2(c3ccc(-c4cnc(N)nc4)cc3)CCC2)no1 | –
3 | 110 nM | Nc1ncc(-c2ccc(C3(c4noc(-c5cn[nH]c5)n4)CCC3)cc2)cn1 | solubility thermodynamic at 24 h [2]: 0.4 µg/mL (≈ 1.11 µM)
4 | > 5000 nM | Nc1ncc(-c2ccc(C3(c4noc(-c5cnn(CC(=O)O)c5)n4)CCC3)cc2)cn1 | IC50 [3]: 18 nM
5 | 360 nM | Nc1ncc(-c2ccc(C3(c4noc(-c5cnccn5)n4)CCC3)cc2)cn1 | –
6 | > 5000 nM | Cn1cc(-c2nc(Cc3ccc(-c4cnc(N)nc4)cc3)no2)cn1 | IC50 [3]: > 1000 nM
7 | 470 nM | Nc1ncc(-c2ccc(C3(c4noc(-c5ccccc5)n4)CCC3)cc2)cn1 | –
8 | 20 nM | CC(C)(O)Cn1cc(-c2nc([C@@](C)(c3ccc(-c4cnc(N)nc4)cc3)C3CC3)no2)cn1 | inhibition at 11 µM [6]: 16%; hepatic extraction ratio at 1 h, 1 µM [7]: 0.24; solubility thermodynamic at 24 h [2]: 32 µg/mL (≈ 71.8 µM); IC50 [8]: 4000 nM; IC50 [3]: 2.1 nM; IC50 [9]: 1500 nM; IC50 [10]: > 30000 nM; IC50 [11]: > 30000 nM
9 | 1000 nM | CCNc1ncc(-c2ccc(C(C)(c3noc(-c4cnn(CC(=O)N(C)C)c4)n3)C3CC3)cc2)cn1 (racemic) | –
10 | 820 nM | Nc1ncc(-c2ccc(C3(c4noc(-c5ccncn5)n4)CCC3)cc2)cn1 | –
11 | 240 nM | Nc1ncc(-c2ccc(C3(c4noc(-c5ccnnc5)n4)CCC3)cc2)cn1 | –
12 | 93 nM | Cn1cc(-c2nc(C(C)(C)c3ccc(-c4cnc(N)nc4)cc3)no2)cn1 | –
13 | > 5000 nM | CS(=O)(=O)Nc1nc(C2(c3ccc(-c4cnc(N)nc4)cc3)CCC2)no1 | –
14 | 30 nM | CNc1ncc(-c2ccc([C@](C)(c3noc(-c4cnn(CC(=O)N(C)C)c4)n3)C3CC3)cc2)cn1 | IC50 [3]: 2.9 nM
15 | 340 nM | Nc1ncc(-c2ccc(C3(c4noc(-c5cncnc5)n4)CCC3)cc2)cn1 | –
16 | 14 nM | CN(C)CCn1cc(-c2nc([C@@](C)(c3ccc(-c4cnc(N)nc4)cc3)C3CC3)no2)cn1 | inhibition at 11 µM [6]: 31%; hepatic extraction ratio at 1 h, 1 µM [7]: 0.4; solubility thermodynamic at 24 h [2]: > 1100 µg/mL; IC50 [8]: > 30000 nM; IC50 [10]: 10000 nM; IC50 [11]: > 30000 nM
17 | 2200 nM | Cn1cc(-c2nc(C3(c4ccc(-c5cnc(N)nc5)cc4)CC3)no2)cn1 | –
18 | 1500 nM | Cn1cc(-c2nc(C3(c4ccc(-c5cnc(N)nc5)cc4)CC(C)(C)C3)no2)cn1 | –
19 | 400 nM | Nc1ncc(-c2ccc(C3(c4noc(-c5cccnn5)n4)CCC3)cc2)cn1 | –
20 | 3200 nM | Cn1cc(-c2nc([C@](C)(c3ccc(-c4cnc(N)nc4)cc3)C3CCC3)no2)cn1 | –
21 | 47 nM | CN(C)CCn1cc(-c2nc(C3(c4ccc(-c5cnc(N)nc5)cc4)CCC3)no2)cn1 | solubility thermodynamic at 24 h [2]: 270 µg/mL (≈ 627 µM); IC50 [8]: 7000 nM; inhibition (INH) [12]: Not Active; IC50 [10]: 10000 nM
22 | 2100 nM | Nc1ncc(-c2ccc(C3(c4noc(-c5c[nH]nn5)n4)CCC3)cc2)cn1 | –
23 | 91 nM | Cn1cc(-c2nc([C@@](C)(c3ccc(-c4cnc(N)nc4)cc3)C3CCC3)no2)cn1 | –

Second part, the compound before the results:

Row | SMILES | IC50 [1] | further results
24 | CC(C)[C@@](C)(c1ccc(-c2cnc(N)nc2)cc1)c1noc(-c2cnn(C)c2)n1 | 360 nM | –
25 | CC(C)C(C)(c1ccc(-c2cnc(N)nc2)cc1)c1noc(-c2cnn(C)c2)n1 (racemic) | 46 nM | –
26 | CN(C)C(=O)Cn1cc(-c2nc(C3(c4ccc(-c5cnc(N)nc5)cc4)CCC3)no2)cn1 | 81 nM | solubility thermodynamic at 24 h [2]: 20 µg/mL (≈ 45 µM); IC50 [3]: 3.6 nM; inhibition (INH) [4]: Not Active; inhibition (INH) [5]: Not Active
27 | CC(C)[C@](C)(c1ccc(-c2cnc(N)nc2)cc1)c1noc(-c2cnn(C)c2)n1 | 33 nM | –
28 | NCCn1cc(-c2nc(C3(c4ccc(-c5cnc(N)nc5)cc4)CCC3)no2)cn1 | 240 nM | –
29 | Nc1ncc(-c2ccc(C3(c4noc(-c5nc[nH]n5)n4)CCC3)cc2)cn1 | 2700 nM | –
30 | CC(C)Nc1ncc(-c2ccc([C@](C)(c3noc(-c4cnn(CC(=O)N(C)C)c4)n3)C3CC3)cc2)cn1 | > 50000 nM | IC50 [3]: > 1000 nM
31 | Nc1ncc(-c2ccc(C3(c4noc(-c5cccnc5)n4)CCC3)cc2)cn1 | 250 nM | –
32 | Nc1ncc(-c2ccc(C3(c4noc(-c5cocn5)n4)CCC3)cc2)cn1 | 310 nM | –
33 | CC(C)C(c1ccc(-c2cnc(N)nc2)cc1)c1noc(-c2cnn(C)c2)n1 (racemic) | 190 nM | –
34 | COCCn1cc(-c2nc(C3(c4ccc(-c5cnc(N)nc5)cc4)CCC3)no2)cn1 | – | solubility thermodynamic at 24 h [2]: 9.3 µg/mL (≈ 22.3 µM)
35 | Nc1ncc(-c2ccc(C3(c4noc(-c5c[nH]cn5)n4)CCC3)cc2)cn1 | 270 nM | –
36 | CC(C)(O)Cn1cc(-c2nc(C3(c4ccc(-c5cnc(N)nc5)cc4)CCC3)no2)cn1 | – | inhibition at 11 µM [6]: 51%; solubility thermodynamic at 24 h [2]: 3.1 µg/mL (≈ 7.18 µM); IC50 [8]: 6000 nM; IC50 [10]: 3000 nM; IC50 [11]: > 30000 nM
37 | Cn1cc(-c2nc(C3(c4ccc(-c5cnc(N)nc5)cc4)CCC3)no2)cn1 | – | solubility thermodynamic at 24 h [2]: 0.03 µg/mL (≈ 0.0803 µM)
38 | Nc1ncc(-c2ccc(C3(c4noc(-c5cscn5)n4)CCC3)cc2)cn1 | 200 nM | –
39 | Nc1ncc(-c2ccc(C3(c4noc(-c5ccc[nH]c5=O)n4)CCC3)cc2)cn1 | > 5000 nM | –
40 | Cn1cc(-c2nc([C@@](C)(c3ccc(-c4cnc(N)nc4)cc3)C3CC3)no2)cn1 | 15 nM | –
41 | CN(C)C(=O)Cn1cc(-c2nc([C@@](C)(c3ccc(-c4ccc(N)nc4)cc3)C3CC3)no2)cn1 | 66 nM | –
42 | Nc1ncc(-c2ccc(C3(c4noc(-c5cc[nH]n5)n4)CCC3)cc2)cn1 | 160 nM | –
43 | CN(C)C(=O)Cn1cc(-c2nc([C@@](C)(c3ccc(-c4cnc(N)cn4)cc3)C3CC3)no2)cn1 | 73 nM | –
